Rows were chosen to be rich in hits. Some 1.5% of all compounds tested hit in one or more screens of this group.
PKA-R2B act = activators of human PKA-R2B complex | activation, % at 11.4 µM | PKA-R2B holoenzyme dissociation, Cy5-IP20 fluorescence polarization; R2B truncated from residue 108, S112A mutant; 0% DMSO only, 100% 113 µM cGMP | hit rate 0.079% among 340,000 | P22694+P31323;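 active means activation above a cutoff set at the mean over all compounds plus 3 SD, cut at about 18% in these data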;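 further: higher means more holoenzyme dissociation and a rise in polarization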
SIRT5 inh = blocks human SIRT5 desuccinylation of peptide; Q9NXA8; Purified SirT5, succinyl-peptide AMC, trypsin-coupled fluorescence; inhibition, % at 15 µM; hit rate 1.1% among 330,000; AID 652115; in the data active means inhibition above about 15%
Target sequence (Q9NXA8 whole entry, looked up): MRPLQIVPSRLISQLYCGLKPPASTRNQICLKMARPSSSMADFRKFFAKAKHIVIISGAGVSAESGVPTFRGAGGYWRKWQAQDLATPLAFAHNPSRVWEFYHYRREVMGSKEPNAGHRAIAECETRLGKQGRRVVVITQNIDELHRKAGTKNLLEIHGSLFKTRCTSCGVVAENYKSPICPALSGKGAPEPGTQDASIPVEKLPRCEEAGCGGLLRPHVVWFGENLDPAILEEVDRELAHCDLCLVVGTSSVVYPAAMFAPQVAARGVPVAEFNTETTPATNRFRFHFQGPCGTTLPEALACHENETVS
PKA-R1A act = activates the PKA-R1A holoenzyme complex | P00514+P68181 | PKA-R1A dissociation, Cy5-IP20 fluorescence polarization; scaled: DMSO 0%, 113 µM cGMP 100% | activation, % at 11.4 µM | hit rate 0.083% among 340,000 | AID 504707;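 active means percent activation above the mean of all tested compounds plus 3 SD, cut at about 19% in these data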;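 further: higher means more PKAc released from R1A so a rise in polarization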
S100A4 inh HTS = blocks human S100A4 binding to myosin IIA peptide. P26447. hit rate 0.14% among 360,000. inhibition, % at 10.7 µM. S100A4/TAMRA-MyoIIA peptide fluorescence polarization. AID 652163;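 active means mean inhibition of at least 70% across replicates, with every replicate also reaching that level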
Target sequence (P26447 whole entry, looked up): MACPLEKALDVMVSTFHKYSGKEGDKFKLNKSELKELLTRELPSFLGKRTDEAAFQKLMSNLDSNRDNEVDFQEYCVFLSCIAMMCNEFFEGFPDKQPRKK
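Assay system: human S100A4 monomer with TAMRA-labelled myosin IIA peptide / Buffer or medium: Calcium-containing HEPES buffer, pH 7.2 / Reagent: TAMRA-labelled myosin IIA heavy-chain peptide probe, 5 nM / Compound: one dose per compound / Timing: polarization read 5 min after assay mix addition, stable 5–60 min / Benchmarks: neutral control DMSO, positive control TFP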
CRFR2-BP antag = antagonists of CRF-binding protein/CRF-R2 receptor complex | HEK293 CRF-R2/CRF-BP, CRF-induced calcium fluorescence | inhibition, % at 11.8 µM | hit rate 0.59% among 350,000 | AID 588475;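 active means inhibition of the ligand-induced calcium signal above about 50% at the single tested concentration, limit read from the data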
Hits are given with their value; 0 = inactive; - = no result shown; ! = not active in a repeat.

SMILES	PKA-R2B act	SIRT5 inh	PKA-R1A act	S100A4 inh HTS	CRFR2-BP antag
COC(=O)c1c(NC(=O)CC2Nc3ccccc3NC2=O)sc(C)c1C (stereo not drawn)	0	0	0	0	53
CCOC(=O)C1=C(C)NC(SCC(=O)OC)=C(C#N)C1c1ccc(C(=O)OC)cc1 (stereo not drawn)	0	0	0	0	55!
Cc1ccc(S(=O)(=O)N(Cc2ccccc2)c2ccccc2C(=O)NCc2ccco2)cc1	0	0	0	0	70.9
CCCN1C[C@H](C)[C@@H](OC)CN(C)C(=O)c2ccc(NC(=O)C3CCC3)cc2OC[C@@H]1C	-	0	-	0	-
CCCNC(=O)C[C@H]1CC[C@@H]2[C@H](COc3ccc(NS(=O)(=O)CC)cc3C(=O)N2C)O1	-	0	-	0	-
CC(C)NC(=O)N(C)C[C@H]1Oc2cc(C#CC(C)(C)O)ccc2S(=O)(=O)N([C@H](C)CO)C[C@@H]1C	-	0	-	0	-
C[C@H]1CN([C@@H](C)CO)C(=O)c2cc(Br)cnc2O[C@@H]1CN(C)C(=O)c1ccccn1	-	0	-	0	-
CCCS(=O)(=O)N1CCC(C(=O)NCCCOC(C)C)CC1	0	-	0	-	60
CC(CN1CCN(C)CC1)OC(=O)c1ccccc1Cl (stereo not drawn)	0	-	0	-	0
C/C=C/c1cnc2c(c1)C(=O)N([C@H](C)CO)C[C@@H](C)[C@@H](CN(C)C(=O)Nc1ccc(F)cc1)O2	-	0	-	0	-
CCCC#Cc1ccc2c(c1)O[C@@H](CN(C)C(=O)c1cnccn1)[C@H](C)CN([C@@H](C)CO)S2(=O)=O	-	0	-	0	-
CO[C@@H]1CN(C)C(=O)c2ccc(NS(=O)(=O)c3ccc(Oc4ccccc4)cc3)cc2OC[C@H](C)NC[C@@H]1C	-	0	-	0	-
CO[C@H]1CN(C)C(=O)c2cc(NC(=O)CC(F)(F)F)ccc2OC[C@@H](C)N(C(=O)C2CCCCC2)C[C@@H]1C	-	28	-	0	-
CCN1C(=O)C(=O)c2cc(C)ccc21	0	-	0	0	0
CC1=C(C#N)C(=O)NC(C)(C)C1	0	0	0	0	53.9
C[C@H]1CN([C@@H](C)CO)C(=O)c2cc(NS(=O)(=O)c3cccs3)ccc2O[C@@H]1CN(C)Cc1ccc(C(F)(F)F)cc1	-	0	-	0	-
CCCn1c(SCC(=O)N2CCCC(C)C2)nnc1-c1ccccn1 (stereo not drawn)	0	24	0	0	0
O=C(C[C@@H]1CC[C@H](NC(=O)Nc2ccccc2)[C@H](CO)O1)NCc1ccccn1	-	0	-	0	-
COc1ccc(NC(=O)Nc2ccc3c(c2)CC(=O)N([C@@H](C)CO)C[C@@H](C)[C@H](CN(C)S(=O)(=O)c2ccc(F)cc2)O3)cc1	-	0	-	0	-
COc1cc(C#Cc2c(-c3ccccc3)n(C)c3ccccc23)cc(OC)c1	0	0	0	0	51
CCOc1ccc(NC(=S)N(Cc2ccc(N(C)C)cc2)Cc2ccco2)cc1	0	0	0	0	76.6
Cc1cc2oc(=O)cc(-c3ccccc3)c2c(C)c1-c1ccc(O)cc1	0	0	0	0	50.0
CCCCOc1ccc(C(O)C(CN2CCOCC2)c2ccccc2)cc1 (stereo not drawn)	0	15	0	0	0
Cc1ccc(-c2ccc([C@H]3[C@H]4CN(S(=O)(=O)c5cccc(C)c5)CCCCN4[C@H]3CO)cc2)cc1	-	17	-	0	-
O=[N+]([O-])c1ccc2[nH]c(=S)[nH]c2c1	0	-	0	0	0
SMILES	PKA-R2B act	SIRT5 inh	PKA-R1A act	S100A4 inh HTS	CRFR2-BP antag
Cc1ccc(NC(=O)C2C3C=CC4(O3)C2C(=O)N(CCCN2CCCC(C)C2)C4C(=O)NC2CCCCC2)cc1 (stereo not drawn)	0	17.4	0	0	0
C[C@H](CO)N1C[C@H](C)[C@@H](CN(C)CC2CC2)Oc2cc(-c3cccc(C#N)c3)ccc2S1(=O)=O	-	16	-	0	-
COc1ccccc1S(=O)(=O)N(C)C[C@H]1Oc2cc(C#CCC3CCCC3)ccc2S(=O)(=O)N([C@@H](C)CO)C[C@@H]1C	-	19	-	0	-
C[C@@H]1CN([C@H](C)CO)C(=O)c2cc(NC(=O)C3CCCCC3)ccc2O[C@@H](C)CCCCO[C@@H]1CN(C)S(=O)(=O)c1ccc(F)cc1	-	0	-	0	-
Cc1c(C(=O)N2CCOCC2)c(S(=O)(=O)Nc2ccc(F)cc2)c(C)n1C	0	0	0	0	0
COc1ccc(CNc2cc([N+](=O)[O-])ccc2OC)cc1	0	0	0	0	89
O=C(C[C@H]1CC[C@H]2[C@@H](COC[C@H](O)CN2Cc2ccccc2)O1)NCCc1ccccc1	-	0	-	0	-
COc1ccc(C(=O)OC(C)CN2CCN(C)CC2)cc1 (stereo not drawn)	0	0	0	0	0
CCC(=O)c1ccc(OCC(=O)NCCCN2CCOCC2)cc1	0	0	0	0	51.5
C[C@@H]1CCCCO[C@@H](CN(C)Cc2ccc(C(=O)O)cc2)[C@H](C)CN([C@@H](C)CO)C(=O)c2cc(NS(=O)(=O)c3ccc(Cl)cc3)ccc2O1	-	0	-	0	-
C[C@@H]1CN([C@@H](C)CO)C(=O)c2cc(NC(=O)Nc3ccccc3)ccc2O[C@@H](C)CCCCO[C@@H]1CN(C)S(=O)(=O)c1cccs1	-	0	-	0	-
Cn1c(SCC(=O)N2CCCC2)nc2c(c1=O)SCC2	0	0	0	0	0
C[C@H](CO)N1C[C@H](C)[C@H](CN(C)Cc2ccccc2)Oc2ncc(/C=C/c3ccccc3)cc2C1=O	-	0	-	0	-
C[C@@H]1CCCCO[C@@H](CN(C)Cc2ccc(C(F)(F)F)cc2)[C@@H](C)CN([C@@H](C)CO)C(=O)c2cc(NS(=O)(=O)c3cccs3)ccc2O1	-	18.6	-	0	-
COc1ccc(NC(=S)NCc2ccco2)cc1	0	-	0	-	0
COc1ccc(S(=O)(=O)N(C)C[C@H]2OCCCC[C@H](C)Oc3ccc(NS(=O)(=O)c4ccc(C)cc4)cc3C(=O)N([C@@H](C)CO)C[C@@H]2C)cc1	-	22	-	0	-
CO[C@@H]1CN(C)C(=O)c2cc(NC(=O)c3ccccc3F)ccc2OC[C@@H](C)N(C(=O)c2ccccc2F)C[C@@H]1C	-	0	-	0	-
Cc1ccc(S(=O)(=O)N(CC(=O)Nc2ccccc2C(=O)O)c2ccc(Cl)cc2)cc1	0	0	0	0	51
C[C@@H]1CN([C@H](C)CO)C(=O)c2cccc(NS(=O)(=O)c3ccc(F)cc3)c2O[C@@H]1CN(C)S(=O)(=O)c1cccs1	-	0	-	0	-
O=C(Nc1ccccc1)N1CC(=O)N2[C@H](CO)[C@@H](c3ccc(C#CC4CCCCC4)cc3)[C@@H]2C1	-	16	-	0	-
Cc1nc(-c2ccc(Cl)cc2)sc1C1(C)CC(c2ccc(OC(F)(F)F)cc2)=NO1 (stereo not drawn)	0	-	0	0	0
CC(C)S(=O)(=O)C1=NSC2=NC(=O)/C(=C\c3ccc(-c4ccccc4)o3)C(=N)N21	0	-	0	-	0
Cc1cc(C)cc(NC(=O)CSc2ccc(-c3cccs3)nn2)c1	0	22	0	0	0
Cc1onc(-c2ccccc2Cl)c1C(=O)NCc1ccc(N2CCCC2=O)cc1	0	-	0	-	57
C[C@@H]1CN([C@@H](C)CO)C(=O)c2cc(Br)cnc2O[C@H]1CN(C)C(=O)c1ccccc1F	0	15!	0	0	0

Assay outcomes from PubChem.
